# NF-kB expr up: activators of NF-kB expression in neurons, primary screen, cell-based, HTS | human neuronal cells, NF-kB reporter expression; stronger effect = higher value | fold change at 12.5 µM | hit rate 1.6% among 190,000; in the data active = fold change above about 3.3
# STAT3 blocker: IL-6 driven STAT3 reporter inhibitors, primary screen, U3A cells, luciferase, luminescence, MLSCN library; IL-6 STAT3-luciferase reporter; host cell line lacks STAT1; inhibition, % at 5.5 µM; hit rate 0.89% among 190,000;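 active = inhibition above the mean inhibition across all screened compounds plus 3 SD, cut at about 44% in these data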
# STAT1 act: STAT1 signaling activators, primary screen, cell-based, HTS, luciferase reporter | NIH 3T3 STAT1-luciferase reporter, IFN-gamma, luminescence; 100% = IFN-gamma alone, no compound | activation (% of control), % at 5.5 µM | hit rate 2.6% among 200,000 | AID 932, 2007;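 active = activation above the screen-wide mean activation plus 3 SD, cut at about 130% in these data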
# STAT3 activator: IL-6 driven STAT3 reporter potentiators, primary screen, U3A cells, luciferase, luminescence, MLSCN library. IL-6 STAT3-luciferase reporter; 100% = signal with IL-6 EC80 alone. activation (% of control), % at 5.6 µM. hit rate 0.91% among 190,000. AID 871, 2007;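 active = activation above the screen-wide mean of compound activation plus 3 SD, cut at about 130% in these data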
#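 Assay system – human STAT1-deficient U3A cells with stable STAT3-luciferase reporter · Also added – IL-6 (33 ng/mL) · Schedule – compound 1 h, then IL-6 6 h at 37 °C · Technique – reporter luminescence signal · Evaluation – % activation versus median of IL-6-stimulated wells · Benchmarks – IL-6-only wells as 100% reference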
# STAT1 inh: STAT1 signaling inhibitors, primary screen, cell-based, HTS, luciferase reporter; NIH 3T3 STAT1-luciferase reporter, IFN-gamma, luminescence; inhibition, % at 5.5 µM; hit rate 0.35% among 200,000; AID 920, 2007;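 active = inhibition above a set limit, the mean inhibition across all tested compounds plus 3 SD, cut at about 34% in these data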
# APP 5'UTR act: activators of APP 5'UTR luciferase reporter, primary screen, SH-SY5Y cells; activation, % at 2 µM; AID 1276, 2008; SH-SY5Y APP 5'UTR luciferase reporter, luminescence; zero percent = DMSO vehicle wells; hit rate 1% among 190,000;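 active = activation above a set limit, based on mean plus 3 SD of controls, cut at about 140% in these data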
# A number is an active result; . = inactive; / = no result given. A selection: hits, their analogues and other compounds. The true share with any hit is near 4.9%.
SMILES,NF-kB expr up,STAT3 blocker,STAT1 act,STAT3 activator,STAT1 inh,APP 5'UTR act
Cc1ccsc1/C=N\NC(=O)c1ccc2c(c1)OCO2,4.3,.,.,.,.,.
COc1ccc(CNC(=O)COc2ccc(C)nc2[N+](=O)[O-])cc1,.,.,.,.,.,.
COc1cc(-c2cc(=O)c3ccccc3o2)ccc1O,.,.,134,.,.,.
Cc1ccc(N=Nc2c(N)n(-c3ccccc3)[nH]c2=O)cc1,4.21,.,139.0,.,.,.
O=C(N/N=C\c1cn(-c2ccccc2)nc1-c1ccccc1)c1ccc2c(c1)OCO2,.,.,.,.,.,.
Cc1ccc2[nH]c3c(c2c1)CCC3=O,.,.,.,.,.,.
CCCCN1CCc2c([nH]c3ccccc23)C1=O,.,.,137,.,.,.
Clc1ccc2nc(N3CCCCC3)[nH]c2c1,5.3,.,136,.,.,.
C/C(=N\NC(=O)c1ccccn1)C12CC3CC(CC(C3)C1)C2,.,.,149.9,.,.,.
COc1ccc(C(C(=O)NCC2CCCO2)N(C(=O)CNC(=O)c2cccs2)c2ccc(C(C)=O)cc2)cc1OC (configuration not stated),.,.,.,.,.,.
Cc1ccsc1C(=O)OCC(=O)N1CCc2ccccc2C1,.,.,144,.,.,.
CN(c1cccc(NC(=O)c2ccc(Cl)c(S(=O)(=O)Nc3ccccc3)c2)c1)S(C)(=O)=O,.,.,.,.,45.1,.
Cc1ccc(-c2csc(C(C#N)=C3CCCC3)n2)cc1,.,.,.,.,.,.
CCc1nnc(NC(=O)C2CCCN(c3nc4ccccc4s3)C2)s1 (configuration not stated),.,.,.,.,.,.
O=C(c1cc(COc2c(F)cccc2F)on1)N1CCc2ccccc2C1,.,.,.,.,.,.
CC(C)(C)C(=O)Nc1ccc2oc(-c3cc(F)c(F)cc3Cl)nc2c1,4.3,.,142,.,.,.
CCOC(=O)c1c(C)nc(C)c(C(=O)OCC)c1-c1ccccc1,.,.,.,.,.,.
Cc1cccc(-c2nnc(-c3ccc(N)cc3)o2)c1,4,.,147,.,.,.
O=C(c1ccccc1)c1cc2ccccc2o1,.,.,131,.,.,.
COc1ccc(N2C(=O)C3C(c4ccc(C(=O)O)cc4)NC(Cc4ccccc4)(C(=O)O)C3C2=O)c([N+](=O)[O-])c1 (configuration not stated),.,.,.,.,.,.
NC(=O)c1ccc(NC(=O)c2ccc(CN3CCOCC3)cc2)cc1,.,.,.,.,.,.
CC1CCN(C(=O)Cn2nnc(-c3cccs3)n2)CC1,.,.,128.7,.,.,.
O=C(Nc1ccc2c(c1)OCO2)c1noc2c1CCCCC2,7.7,.,142,.,.,178
N#Cc1nc(N2CCCCC2)nc(N2CCOCC2)n1,.,.,.,.,.,.
O=C(Cn1cnc2ccccc2c1=O)Nc1nc2ccccc2s1,.,.,.,135.6,.,.
SMILES,NF-kB expr up,STAT3 blocker,STAT1 act,STAT3 activator,STAT1 inh,APP 5'UTR act
O=C(Nc1ccc2c(c1)OCO2)c1cc(C2CC2)on1,3.9,.,146,.,.,.
COCC(=O)n1nc(-c2ccccc2)nc1NCc1ccccc1,.,.,137,.,.,.
O=C(/C=C/c1cccc([N+](=O)[O-])c1)n1cnc2ccccc21,.,.,.,.,.,.
Cc1ccc(NC(=S)N(CCCN(C)C)Cc2cc3cc4c(cc3[nH]c2=O)OCO4)c(C)c1,.,.,.,.,.,.
Cc1nn(-c2cccc(Cl)c2)nc1C(=O)O,.,.,.,.,.,.
Cc1ccc(S(=O)(=O)N2CCOCC2)cc1C(=O)Nc1ccc(S(=O)(=O)Nc2nccs2)cc1,.,.,.,.,.,.
CN(C(=O)c1cccnc1)c1nnc(-c2ccccn2)s1,.,.,136,.,.,.
COc1ccc(OC)c(CC(NC(C)=O)C(=O)NC2CCN(c3cc(C)nc4ncnn34)CC2)c1 (configuration not stated),.,.,.,.,.,.
CC12CCC(C(=O)Nc3nc4ccc(Br)cc4s3)(OC1=O)C2(C)C (configuration not stated),.,.,138,.,.,.
Cc1ccc(/C=N\Nc2nc3ccc(Cl)cc3[nH]2)o1,3.73,.,136.3,.,.,.
CCc1ccc(C(=O)COC(=O)c2nn(C)c(=O)c3ccccc23)cc1,.,.,.,.,.,.
COc1ccc(-c2nn(-c3ccccc3)cc2/C=N/NC(=O)c2ccc3c(c2)OCO3)cc1,.,.,.,.,.,.
CC(=O)Cn1nnc2sc(-c3ccccc3)cc2c1=O,.,.,146,.,.,.
Fc1ccc2nc(N3CCOCC3)sc2c1,.,.,138,.,.,.
O=C(Nc1ccc2oc(=O)ccc2c1)c1cc2ccccc2o1,.,.,148.5,.,.,.
c1ccc(-n2ncc3c2ncn2nc(-c4ccco4)nc32)cc1,.,.,137,.,.,.
O=C1c2ccccc2C(=O)N1CCOc1ccccc1,/,.,135.2,138.1,.,.
COc1ccc(-c2nc(-c3ccccn3)no2)cc1,.,109,.,.,96,.
S=C(NC1CCCC1)N1CCN(c2ccc(Cl)cc2)CC1,.,.,.,.,.,.
CCN1C(=O)C(CC(=O)Nc2ccc(OC)cc2)N(CCCN2CCN(c3ccc(OC)cc3)CC2)C1=S (configuration not stated),.,.,.,.,.,.
CCCCn1c(SCC(=O)NNC(=O)c2ccco2)nnc1-c1ccco1,.,.,.,.,.,.
Fc1ccc(CSc2nc3ncccc3[nH]2)cc1,.,.,.,.,.,.
CCc1nnc(N2C(=O)c3cccc4cccc(c34)C2=O)s1,.,.,.,135.0,.,.
O=C(O)c1nn2cc(CCO)cnc2c1Cl,.,.,.,.,.,.
CN(C)S(=O)(=O)c1ccc(N=Cc2c(C(F)(F)F)[nH][nH]c2=O)cc1,.,.,.,.,.,.
SMILES,NF-kB expr up,STAT3 blocker,STAT1 act,STAT3 activator,STAT1 inh,APP 5'UTR act
Cc1ccccc1OCCN1C(=O)C(=O)c2cccc(C)c21,.,.,.,.,.,/
COc1cc(C=O)ccc1OCCCOc1ccccc1C(=O)O,.,.,147.9,.,.,.
CCCCOC(=O)Nc1ccc(C(N)=O)cc1,.,.,.,.,.,.
c1nnc(-c2ccc3c(c2)OCO3)o1,.,.,.,.,.,.
c1ccc(OCCOc2ncnc3sccc23)cc1,.,.,131,.,.,.
CCOC(=O)c1sc(N(Cc2ccccc2)C(=O)COC(=O)c2ccccc2O)nc1C,.,.,.,.,.,.
CCOC(=O)c1[nH]c2ccccc2c1NC(=O)CN(C)C,.,.,.,.,.,.
